According to ChEMBL document CHEMBL4196073, “The aminopyridine-3,5-dicarbonitrile core for the design of new non-nucleoside-like agonists of the human adenosine A2B receptor” (Eur J Med Chem, 2018):
The source made the active and inactive calls. The calls are words filed in the database; no cut-off is given here.

Legend:
[1] = biological target: T1, Adenosine receptor A2b (Homo sapiens, UniProt P29275); assay: Agonist activity at human adenosine A2B receptor expressed in CHO cell membranes assessed as induction of cAMP accumulation by AlphaScreen assay; type: functional, cell-based
T1 sequence (P29275 whole entry): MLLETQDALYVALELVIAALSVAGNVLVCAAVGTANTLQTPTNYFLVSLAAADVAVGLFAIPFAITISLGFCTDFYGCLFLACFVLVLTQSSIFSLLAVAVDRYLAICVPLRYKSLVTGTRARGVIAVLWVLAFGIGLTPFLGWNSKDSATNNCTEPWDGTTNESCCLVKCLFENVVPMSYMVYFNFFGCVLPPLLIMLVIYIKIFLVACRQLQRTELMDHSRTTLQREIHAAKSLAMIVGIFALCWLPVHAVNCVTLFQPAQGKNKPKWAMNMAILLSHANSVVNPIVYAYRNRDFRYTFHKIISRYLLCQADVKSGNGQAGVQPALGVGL
Method in brief: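 Intact hA2B-transfected CHO cells, trypsin-detached, stimulated in HBSS/5 mM HEPES/0.5 mM Ro 20-1724/0.1% BSA with compound alone at 1 nM–1 μM; cAMP read by AlphaScreen kit; EC50 from four separate assays each in triplicate, mean ± SEM.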

[2] = biological target: T2, Adenosine receptor A3 (Homo sapiens) (UniProt P0DMS8); assay: Displacement of [125I]-ABMECA from human adenosine A3 receptor expressed in CHO cell membranes at 1 uM after 120 mins by scintillation counting analysis
T2 sequence (whole entry): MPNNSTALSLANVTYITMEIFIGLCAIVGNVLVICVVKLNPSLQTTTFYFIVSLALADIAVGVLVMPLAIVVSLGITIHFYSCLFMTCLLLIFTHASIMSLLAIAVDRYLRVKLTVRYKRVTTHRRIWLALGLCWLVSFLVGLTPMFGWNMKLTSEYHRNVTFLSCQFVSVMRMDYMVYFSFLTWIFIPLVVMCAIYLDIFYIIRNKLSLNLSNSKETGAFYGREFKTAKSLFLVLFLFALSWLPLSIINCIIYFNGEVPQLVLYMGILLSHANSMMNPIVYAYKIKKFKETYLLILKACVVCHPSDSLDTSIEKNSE
Method in brief: (§1)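 Membranes of hA3-CHO cells, 50 µg protein/100 µl, incubated 120 min at 4°C with 0.5 nM [125I]AB-MECA in 50 mM Tris HCl pH 7.4, 10 mM MgCl2, 1 mM EDTA; 1 µM AB-MECA for nonspecific; filter separation, counted. Ki by Cheng–Prusoff, four assays in triplicate; I% at 1 μM.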

[3] = biological target: T3, Adenosine receptor A2a (Homo sapiens, UniProt P29274); assay: Displacement of [3H]-ZM241385 from human adenosine A2A receptor expressed in CHO cell membranes at 1 uM after 60 mins by scintillation counting analysis
[4] = biological target: T4, Adenosine receptor A2b (Homo sapiens) (UniProt P29275); assay: Agonist activity at human adenosine A2B receptor expressed in CHO cell membranes assessed as induction of cAMP accumulation at 1 uM by AlphaScreen assay relative to NECA; type: functional, cell-based
T4 sequence (whole entry): T1 sequence (P29275 whole entry)
Method in brief: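 Whole adherent hA2B-transfected CHO cells (DMEM/F12, 10% FCS, G418), trypsin-detached, in HBSS with 5 mM HEPES, 0.5 mM Ro 20-1724, 0.1% BSA; test compound at 1 μM alone; cAMP by AlphaScreen; efficacy expressed relative to NECA 1 μM taken as 100%.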

[5] = biological target: T5, Adenosine receptor A1 (Homo sapiens, UniProt P30542); assay: Displacement of [3H]DPCPX from human adenosine A1 receptor expressed in CHO cell membranes after 90 mins by scintillation counting analysis
T5 sequence (P30542 whole entry): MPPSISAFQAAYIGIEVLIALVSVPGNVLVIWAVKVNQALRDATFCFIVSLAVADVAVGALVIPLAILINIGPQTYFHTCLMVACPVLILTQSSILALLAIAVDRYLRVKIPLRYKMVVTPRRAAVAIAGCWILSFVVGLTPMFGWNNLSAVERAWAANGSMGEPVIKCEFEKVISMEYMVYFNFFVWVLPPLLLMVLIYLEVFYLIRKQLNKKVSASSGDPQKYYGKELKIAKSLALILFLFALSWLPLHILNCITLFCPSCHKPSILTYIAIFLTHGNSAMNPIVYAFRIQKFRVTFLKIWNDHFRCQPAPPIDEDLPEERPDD
Method in brief: (§2)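 Hypotonic-lysed (5 mM Tris HCl, 1 mM EDTA, pH 7.4), 40000 g pelleted hA1-CHO membranes, 50 µg protein/100 µl, with 1 nM [3H]DPCPX, 90 min, 25°C, 50 mM Tris HCl pH 7.4; nonspecific with 1 µM DPCPX; GF/B filtration, scintillation. Ki via Cheng–Prusoff, four assays in triplicate; I% at 1 μM.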

[6] = biological target: T3, Adenosine receptor A2a; assay: Displacement of [3H]-ZM241385 from human adenosine A2A receptor expressed in CHO cell membranes after 60 mins by scintillation counting analysis
[7] = biological target: T6, Adenosine receptor A1 (Homo sapiens) (UniProt P30542); assay: Displacement of [3H]DPCPX from human adenosine A1 receptor expressed in CHO cell membranes at 1 uM after 90 mins by scintillation counting analysis; method in brief: as §2
T6 sequence (whole entry): T5 sequence (P30542 whole entry)

[8] = biological target: T7, Adenosine receptor A3 (Homo sapiens, UniProt P0DMS8); assay: Displacement of [125I]-ABMECA from human adenosine A3 receptor expressed in CHO cell membranes after 120 mins by scintillation counting analysis; method in brief: as §1
T7 sequence (P0DMS8 whole entry): T2 sequence (whole entry)

[9] = species: Homo sapiens; assay: Selectivity index, ratio of Ki for human adenosine A3 receptor to EC50 for human adenosine A2B receptor
[10] = species: Homo sapiens; assay: Selectivity index, ratio of Ki for human adenosine A1 receptor to EC50 for human adenosine A2B receptor
[11] = species: Homo sapiens; assay: Selectivity index, ratio of Ki for human adenosine A2A receptor to EC50 for human adenosine A2B receptor
[12] = biological target: T4, Adenosine receptor A2b (Homo sapiens); assay: Antagonist activity at human adenosine A2B receptor expressed in CHO cell membranes assessed as inhibition of NECA-stimulated cAMP accumulation at 1 uM by AlphaScreen assay; type: functional, cell-based
Method in brief: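 hA2B-transfected CHO cells in HBSS, 5 mM HEPES, 0.5 mM Ro 20-1724, 0.1% BSA; compound at 1 μM given with NECA 100 nM; cAMP production measured by AlphaScreen.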

T3 sequence (P29274 whole entry): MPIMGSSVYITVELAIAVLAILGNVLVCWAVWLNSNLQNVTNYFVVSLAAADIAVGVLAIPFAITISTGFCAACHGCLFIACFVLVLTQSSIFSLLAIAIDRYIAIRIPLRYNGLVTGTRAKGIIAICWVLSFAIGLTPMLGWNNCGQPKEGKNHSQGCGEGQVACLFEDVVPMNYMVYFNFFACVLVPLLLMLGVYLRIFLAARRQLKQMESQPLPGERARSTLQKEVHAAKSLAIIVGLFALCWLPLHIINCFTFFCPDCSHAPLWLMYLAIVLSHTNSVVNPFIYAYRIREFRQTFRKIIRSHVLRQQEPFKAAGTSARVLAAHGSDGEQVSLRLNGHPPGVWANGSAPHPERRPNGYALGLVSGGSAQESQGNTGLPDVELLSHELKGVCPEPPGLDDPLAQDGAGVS

Structure (SMILES)	EC50 [1] [µM]	inhibition [2] [%]	inhibition [3] [%]	Efficacy [4] [%]	Ki [5] [µM]	Ki [6] [µM]	inhibition [7] [%]	Ki [8] [µM]	Selectivity Index [9]	Selectivity Index [10]	Selectivity Index [11]	inhibition [12]
N#Cc1c(N)nc(SCc2cccc(C(N)=O)c2)c(C#N)c1-c1ccc(OCC2CC2)cc1	0.0127	1	25	69	0.083	–	–	–	–	–	–	–
CC(C)COc1ccc(-c2c(C#N)c(N)nc(SCC(N)=O)c2C#N)cc1	–	9	–	1	0.603	0.307	–	–	–	–	–	–
CCOc1ccc(-c2c(C#N)c(N)nc(SCC(N)=O)c2C#N)cc1	0.038	20	1	66	0.345	–	–	–	–	–	–	–
N#Cc1c(N)nc(SCc2cnc[nH]2)c(C#N)c1-c1ccc(OCC2CC2)cc1	0.139	1	7	50	–	–	1	–	–	–	–	–
N#Cc1c(N)nc(SCc2ncn[nH]2)c(C#N)c1-c1ccc(OCC2CC2)cc1	0.051	1	1	50	0.338	–	–	–	–	–	–	–
N#Cc1c(N)nc(SCc2ncc[nH]2)c(C#N)c1-c1ccc(OCC2CC2)cc1	0.0095	–	–	70	0.235	0.764	–	0.474	50	25	80	–
C=CCOc1ccc(-c2c(C#N)c(N)nc(SCc3ccn[nH]3)c2C#N)cc1	–	13	8	7	0.044	–	–	–	–	–	–	inactive
CCOc1ccc(-c2c(C#N)c(N)nc(SCc3ncc[nH]3)c2C#N)cc1	0.0117	–	–	62	0.0082	0.221	–	0.085	–	–	–	–
N#Cc1c(N)nc(SCC2=NCCN2)c(C#N)c1-c1ccc(OCC2CC2)cc1	–	6	14	7	0.483	–	–	–	–	–	–	inactive
N#Cc1c(N)nc(SCc2nc3ccccc3[nH]2)c(C#N)c1-c1ccc(OCC2CC2)cc1	–	1	6	12	–	–	21	–	–	–	–	inactive
C=CCOc1ccc(-c2c(C#N)c(N)nc(SCC(N)=O)c2C#N)cc1	–	–	18	11	0.323	–	–	0.444	–	–	–	–
N#Cc1c(N)nc(SCC(N)=O)c(C#N)c1-c1ccc(OCC2CC2)cc1	0.031	8	2	100	–	–	31	–	–	–	–	–
N#Cc1c(N)nc(SCc2csc(N)n2)c(C#N)c1-c1ccc(OCC2CC2)cc1	–	1	1	17	0.14	–	–	–	–	–	–	inactive
C=C(C)COc1ccc(-c2c(C#N)c(N)nc(SCC(N)=O)c2C#N)cc1	–	4	31	2	0.872	–	–	–	–	–	–	–
N#Cc1c(N)nc(SCn2cncn2)c(C#N)c1-c1ccc(OCC2CC2)cc1	–	1	1	1	–	–	12	–	–	–	–	inactive
CCOc1ccc(-c2c(C#N)c(N)nc(SCC(=O)NC)c2C#N)cc1	0.211	–	8	48	0.104	–	–	0.834	–	–	–	–
N#Cc1c(N)nc(SCc2cccnc2)c(C#N)c1-c1ccc(OCC2CC2)cc1	–	19	–	1	0.067	0.424	–	–	–	–	–	–
CC(=O)Nc1ccc(-c2c(C#N)c(N)nc(SCC(N)=O)c2C#N)cc1	0.164	–	–	92	–	0.572	17	0.742	–	–	–	–
N#Cc1c(N)nc(SCc2ccn[nH]2)c(C#N)c1-c1ccc(OCC2CC2)cc1	0.084	6	2	48	0.552	–	–	–	–	–	–	–
CCOc1ccc(-c2c(C#N)c(N)nc(SCc3ccn[nH]3)c2C#N)cc1	0.332	18	4	34	0.021	–	–	–	–	–	–	–
N#Cc1c(N)nc(SCC(=O)NCO)c(C#N)c1-c1ccc(OCC2CC2)cc1	0.182	8	1	57	–	–	10	–	–	–	–	–
CNC(=O)CSc1nc(N)c(C#N)c(-c2ccc(OCC3CC3)cc2)c1C#N	0.094	3	1	63	–	–	14	–	–	–	–	–
N#Cc1c(N)nc(SCC(=O)NO)c(C#N)c1-c1ccc(OCC2CC2)cc1	–	31	1	20	0.536	–	–	–	–	–	–	–
COC(=O)c1cccc(CSc2nc(N)c(C#N)c(-c3ccc(OCC4CC4)cc3)c2C#N)c1	0.347	4	1	27	0.066	–	–	–	–	–	–	–
N#Cc1c(N)nc2sc(C(N)=O)c(N)c2c1-c1ccc(OCC2CC2)cc1	–	13	3	1	–	–	19	–	–	–	–	–
N#Cc1c(N)nc(SCc2nnn[nH]2)c(C#N)c1-c1ccc(OCC2CC2)cc1	–	1	1	25	–	–	3	–	–	–	–	inactive
N#Cc1c(N)nc(SCC(N)=O)c(C#N)c1-c1ccc(OCC2CCC2)cc1	–	1	5	5	–	–	1	–	–	–	–	inactive
COC(=O)CSc1nc(N)c(C#N)c(-c2ccc(OCC3CC3)cc2)c1C#N	–	1	1	1	–	–	23	–	–	–	–	inactive
